This is an account of results in PubChem BioAssay AID651999 (Sanford-Burnham Center for Chemical Genomics, 2013).

In all, about 360,000 compounds went through this assay and about 1,400 (0.39%) were called active. This is one part of a sample in which actives are shown more often than they occur.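 Rule for the calls: active = pattern-corrected inhibition above about 35%, with an unprinted fluorescence ratio check between 0.5 and 1.5 (limit read from the data, passing the limit was not always enough); inactive = the rest.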

COP9 signalosome complex subunit 5 (Homo sapiens), sequence (Q92905 whole entry, looked up, one chain of several): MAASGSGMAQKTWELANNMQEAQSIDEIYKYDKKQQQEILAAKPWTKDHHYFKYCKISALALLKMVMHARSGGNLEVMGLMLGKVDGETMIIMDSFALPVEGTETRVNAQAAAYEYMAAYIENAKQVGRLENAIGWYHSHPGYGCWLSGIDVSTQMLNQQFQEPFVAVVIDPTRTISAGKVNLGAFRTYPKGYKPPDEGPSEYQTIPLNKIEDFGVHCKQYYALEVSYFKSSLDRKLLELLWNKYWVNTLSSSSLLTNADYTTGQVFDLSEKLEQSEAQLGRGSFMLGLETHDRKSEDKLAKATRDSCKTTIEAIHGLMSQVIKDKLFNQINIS

This test concerns the target COP9 signalosome complex subunit 5 (Homo sapiens) (UniProt Q92905). Briefly: inhibitors of CSN-mediated cullin deneddylation, primary screen, biochemical, fluorescence polarization, uHTS (AID 651999).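 Note: 0% = enzyme with substrate and 100% = substrate without enzyme.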 To be noted: Purified CSN, SCF-Nedd8-OG deneddylation, at 12.5 µM, active compounds read high. The procedure, abridged: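 Material: human Csn5 produced in HEK293T cells; Input: enzyme 0.24 nM; Reagent: SCFSkp2-Nedd8OG substrate at 10 nM final; Dosing: 12.5 µM compound; Incubation: 90 min reaction at room temperature; Detection: fluorescence polarization of the substrate; Evaluation: % inhibition of substrate cleavage by Csn5; Control set: substrate-only high control, full reaction low control.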
A general note: Fluorescence polarisation rises when a labelled molecule tumbles more slowly, as on binding a larger partner.
One may read the inhibition as the drop in the measured response relative to a control, in per cent. For `COc1ccccc1N=Nc1c(O)[nH]c(=S)[nH]c1=O`, the inhibition was 64.6% (active).
On to `CC(=O)Nc1ccccc1C(=O)OCC(=O)c1cccc2ccccc12`, for which the inhibition is -2.94% (inactive).
For the compound `O=C1N=c2ccccc2=C/C1=C\c1c(O)[nH]c(=S)[nH]c1=O`, the inhibition was 3.94% (inactive).
As for `O=C(CN1CCCC1=O)NCCc1ccccc1`, the inhibition was -4.34% (inactive).
Turning to `O=C1CC(=O)N(Cc2ccccc2)C(=O)N1CCCCCCN1C(=O)CC(=O)N(Cc2ccccc2)C1=O`, the inhibition is 81.1% (active).
Regarding `CCOCCc1c(O)[nH]c(=S)[nH]c1=O`, the inhibition is -1.36% (inactive).
In the case of `COc1ccc(N2C(=O)/C(=C/c3ccco3)C(=O)NC2=S)cc1`, the inhibition is 39.6% (active).
In the case of `COC(=O)C1=C(c2cc3ccccc3s2)C[C@@H]2CC[C@H]1N2C(=O)NC(C)C` it was 4.07% (inactive); in that of `C=CC12CN(C)[C@@H]3C4CO[C@H](C[C@H]41)[C@]1(C(=O)Nc4ccccc41)[C@@H]32` (stereo not given in full), 6.32% (inactive); in that of `CCNc1nc2[nH]c(=O)c3c(c2s1)OC(N)=C(C#N)C3c1cccs1` (stereo not given), 7.11% (inactive).
Then `Cn1c(O)c(C=NCCN2CCNCC2)c(=O)n(C)c1=O`, with 2.48% (inactive); and `Cc1cccc(-n2c(O)c(/C=N/N3CCOCC3)c(=O)[nH]c2=S)c1`, with -0.17% (inactive).
In the case of `CC(C)(C)c1ccc(CN2C(=O)CN=C(c3ccccc3)c3ccccc32)cc1` it was -0.66% (inactive).
`COc1ccc(NC(=O)N2Cc3ccccc3-n3nncc3C2)cc1`: the inhibition was 1.89% (inactive).
Turning to `CCN1CCN(c2nc3c(c(=O)[nH]2)CCC3)CC1`, the inhibition was 2.3% (inactive).
